Measurements published in ChEMBL document CHEMBL3352534, “A prodrug strategy for the oral delivery of a poorly soluble HCV NS5B thumb pocket 1 polymerase inhibitor using self-emulsifying drug delivery systems (SEDDS)” (Bioorg Med Chem Lett, 2015).

What was measured:
Rattus norvegicus [1] = experiment: AUC in rat assessed as (E)-3-(4-(1-(2-(5-chloropyrimidin-2-yl)-3-cyclopentyl-1-methyl-1H-indole-6-carboxamido)cyclobutanecarboxamido)-2-ethoxyphenyl)acrylic acid at 10 mg/kg, po using 10.6% PEG400, 5.4% Cremophor EL, 2.6% Labrasol, 1.4% Capmul MCM in water (80%) vehicle; type: ADME, organism-based, Plasma; parameters: dose 10 mg/kg, route oral; details: in vivo
How it was run: (§1)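 Fasted rats were given a single 10 mg/kg oral dose, with n = 3 per dose and route. Plasma was extracted by solid-phase extraction. Analysis used HPLC with diode-array UV (200–400 nm, peak height at best S/N) or LC/MS. Calibration standards were made in blank plasma, with LOQ 7–14 ng/mL. Parameters came from noncompartmental analysis.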

[2] = Permeability across human Caco2 cells; type: ADME, cell-based; details: Caco-2
Rattus norvegicus [3] = experiment: Cmax in rat plasma assessed as (E)-3-(4-(1-(2-(5-chloropyrimidin-2-yl)-3-cyclopentyl-1-methyl-1H-indole-6-carboxamido)cyclobutanecarboxamido)-2-ethoxyphenyl)acrylic acid at 10 mg/kg, po using 0.5% Methyl cellulose, 0.3% Tween-80, 1% N-methylpyrrolidone in water vehicle; type: ADME, organism-based; parameters: dose 10 mg/kg, route oral; details: in vivo; how it was run: as §1
Rattus norvegicus [4] = experiment: AUC in rat plasma assessed as (E)-3-(4-(1-(2-(5-chloropyrimidin-2-yl)-3-cyclopentyl-1-methyl-1H-indole-6-carboxamido)cyclobutanecarboxamido)-2-ethoxyphenyl)acrylic acid at 10 mg/kg, po using 0.5% Methyl cellulose, 0.3% Tween-80, 1% N-methylpyrrolidone in water vehicle; type: ADME, organism-based; parameters: dose 10 mg/kg, route oral; details: in vivo; how it was run: as §1
Rattus norvegicus [5] = experiment: Cmax in rat plasma assessed as (E)-3-(4-(1-(2-(5-chloropyrimidin-2-yl)-3-cyclopentyl-1-methyl-1H-indole-6-carboxamido)cyclobutanecarboxamido)-2-ethoxyphenyl)acrylic acid at 10 mg/kg, po using 10.6% PEG400, 5.4% Cremophor EL, 2.6% Labrasol, 1.4% Capmul MCM in water (80%) vehicle; type: ADME, organism-based; parameters: dose 10 mg/kg, route oral; details: in vivo; how it was run: as §1
Rattus norvegicus [6] = experiment: AUC in rat plasma assessed as (E)-3-(4-(1-(2-(5-chloropyrimidin-2-yl)-3-cyclopentyl-1-methyl-1H-indole-6-carboxamido)cyclobutanecarboxamido)-2-ethoxyphenyl)acrylic acid at 10 mg/kg, po using 10.6% PEG400, 5.4% Cremophor EL, 2.6% Labrasol, 1.4% Capmul MCM in water (80%) vehicle; type: ADME, organism-based; parameters: dose 10 mg/kg, route oral; details: in vivo; how it was run: as §1
Rattus norvegicus [7] = experiment: AUC in rat assessed as (E)-3-(4-(1-(2-(5-chloropyrimidin-2-yl)-3-cyclopentyl-1-methyl-1H-indole-6-carboxamido)cyclobutanecarboxamido)-2-ethoxyphenyl)acrylic acid at 2 mg/kg, iv; type: ADME, organism-based, Plasma; parameters: dose 2 mg/kg, route intravenous; details: in vivo
How it was run: (§2)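 Overnight-fasted rats received 2 mg/kg IV in 70% PEG400:30% water, n = 3. Plasma parent drug was quantified after solid-phase extraction by HPLC-UV or LC/MS against blank-plasma calibration standards (LOQ 7–14 ng/mL). Noncompartmental analysis gave the PK parameters.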

Rattus norvegicus [8] = experiment: Mean residence time in rat assessed as (E)-3-(4-(1-(2-(5-chloropyrimidin-2-yl)-3-cyclopentyl-1-methyl-1H-indole-6-carboxamido)cyclobutanecarboxamido)-2-ethoxyphenyl)acrylic acid at 2 mg/kg, iv; type: ADME, organism-based; parameters: dose 2 mg/kg, route intravenous; details: in vivo; how it was run: as §2
Rhesus monkey = experiment: AUC in monkey assessed as (E)-3-(4-(1-(2-(5-chloropyrimidin-2-yl)-3-cyclopentyl-1-methyl-1H-indole-6-carboxamido)cyclobutanecarboxamido)-2-ethoxyphenyl)acrylic acid at 10 mg/kg using 10.6% PEG400, 5.4% Cremophor EL, 2.6% Labrasol, 1.4% Capmul MCM in water (80%) vehicle; type: ADME, organism-based, Macaca mulatta, Plasma; parameters: dose 10 mg/kg; details: in vivo
Canis familiaris = experiment: AUC in dog assessed as (E)-3-(4-(1-(2-(5-chloropyrimidin-2-yl)-3-cyclopentyl-1-methyl-1H-indole-6-carboxamido)cyclobutanecarboxamido)-2-ethoxyphenyl)acrylic acid at 10 mg/kg using 10.6% PEG400, 5.4% Cremophor EL, 2.6% Labrasol, 1.4% Capmul MCM in water (80%) vehicle; type: ADME, organism-based, Canis lupus familiaris, Plasma; parameters: dose 10 mg/kg; details: in vivo
Rattus norvegicus [9] = experiment: Total clearance in rat assessed as (E)-3-(4-(1-(2-(5-chloropyrimidin-2-yl)-3-cyclopentyl-1-methyl-1H-indole-6-carboxamido)cyclobutanecarboxamido)-2-ethoxyphenyl)acrylic acid at 2 mg/kg, iv; details: in vivo

AUC (Rattus norvegicus [1]): 19.3 µM·h
Papp [2]: 13 ×10⁻⁶ cm/s
Cmax (Rattus norvegicus [3]): 7.4 µM
AUC (Rattus norvegicus [4]): 25.5 µM·h
Cmax (Rattus norvegicus [5]): 2.1 µM
AUC (Rattus norvegicus [6]): 7.5 µM·h
AUC (Rattus norvegicus [7]): 20.1 µM·h
MRT (Rattus norvegicus [8]): 2.5 h
AUC (Rhesus monkey): 53 µM·h
AUC (Canis familiaris): 76 µM·h
CL (Rattus norvegicus [9]): 2.6 mL/min/kg
Structure (SMILES): CCOc1cc(NC(=O)C2(NC(=O)c3ccc4c(C5CCCC5)c(-c5ncc(Cl)cn5)n(C)c4c3)CCC2)ccc1/C=C/C(=O)O
